In ChEMBL document CHEMBL1132573, “Novel antitumor 2-cyanoaziridine-1-carboxamides” (J Med Chem, 1999):

Assays:
[1] = Number of colony forming cells of human melanoma tumor showing sensitivity among the 10 colony forming cells tested in vitro at compound concentration of 10 uM; type: functional
In short: (§1)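 Fresh human tumor specimens from patients at the Arizona Cancer Center, run in the human tumor cloning (colony-forming) assay by a standard protocol. Read-out was [3H]thymine uptake by tumor-colony-forming cells.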

Breast carcinoma cell [2] = assay: Number of colony forming cells of human breast tumor showing sensitivity among the 4 colony forming cells tested in vitro at compound concentration of 0.1 uM; type: functional; in short: as §1
[3] = Number of colony forming cells of human myeloma tumor showing sensitivity among the 3 colony forming cells tested in vitro at compound concentration of 10 uM; type: functional; in short: as §1
[4] = Number of colony forming cells of human ovary tumor showing sensitivity among the 11 colony forming cells tested in vitro at compound concentration of 1.0 uM; type: functional, Female gonad; in short: as §1
WiDr [5] = assay: Inhibition of cell growth in drug resistant WiDr colon cell line; type: functional, cell-based; conditions: Homo sapiens
[6] = Number of colony forming cells of human stomach tumor showing sensitivity among the 1 colony forming cells tested in vitro at compound concentration of 1.0 uM; type: functional
In short: (§2)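 Fresh human tumor specimens, obtained from patients at the Arizona Cancer Center, were tested as tumor-colony-forming cells in the human tumor cloning assay. Sensitivity was scored as a 50% or greater decrease in […] uptake by treated colony-forming cells relative to untreated control colony-forming cells. The value is the count of sensitive specimens among those tested.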

[7] = Number of colony forming cells of human lung tumor showing sensitivity among the 2 colony forming cells tested in vitro at compound concentration of 10 uM; type: functional; in short: as §1
[8] = Number of colony forming cells of human melanoma tumor showing sensitivity among the 10 colony forming cells tested in vitro at compound concentration of 1.0 uM; type: functional; in short: as §1
[9] = Number of colony forming cells of human lung tumor showing sensitivity among the 2 colony forming cells tested in vitro at compound concentration of 0.1 uM; type: functional; in short: as §1
MCF7 [10] = assay: Inhibition of cell growth in (MCF7 breast) dox cell line; type: functional, cell-based; conditions: Homo sapiens
[11] = Number of colony forming cells of human melanoma tumor showing sensitivity among the 5 colony forming cells tested in vitro at compound concentration of 0.1 uM; type: functional; in short: as §1
[12] = Number of colony forming cells of human gynecologic tumor showing sensitivity among the 4 colony forming cells tested in vitro at compound concentration of 0.1 uM; type: functional; in short: as §1
A549 = assay: Inhibition of cell growth in (A-549) lung cell line; type: functional, cell-based; conditions: Homo sapiens
[13] = Number of colony forming cells of human sarcoma tumor showing sensitivity among the 8 colony forming cells tested in vitro at compound concentration of 10 uM; type: functional; in short: as §2
[14] = Number of colony forming cells of human gynecologic tumor showing sensitivity among the 4 colony forming cells tested in vitro at compound concentration of 10 uM; type: functional; in short: as §1
[15] = Number of colony forming cells of human ovary tumor showing sensitivity among the 12 colony forming cells tested in vitro at compound concentration of 0.1 uM; type: functional, Female gonad; in short: as §1
MCF7 [16] = assay: Inhibition of cell growth in (MCF7 breast) mitox cell line; type: functional, cell-based; conditions: Homo sapiens
WiDr [17] = assay: Inhibition of cell growth in drug sensitive WiDr colon cell line; type: functional, cell-based; conditions: Homo sapiens
[18] = Number of colony forming cells of human sarcoma tumor showing sensitivity among the 8 colony forming cells tested in vitro at compound concentration of 1.0 uM; type: functional; in short: as §2
Breast carcinoma cell [19] = assay: Number of colony forming cells of human breast tumor showing sensitivity among the 4 colony forming cells tested in vitro at compound concentration of 10 uM; type: functional; in short: as §1
[20] = Number of colony forming cells of human stomach tumor showing sensitivity among the 1 colony forming cells tested in vitro at compound concentration of 10 uM; type: functional; in short: as §2
MCF7 [21] = assay: Inhibition of cell growth in drug sensitive MCF-7 breast cell line; type: functional, cell-based; conditions: Homo sapiens
[22] = Number of colony forming cells of human sarcoma tumor showing sensitivity among the 2 colony forming cells tested in vitro at compound concentration of 0.1 uM; type: functional; in short: as §2
[23] = Number of colony forming cells of human gynecologic tumor showing sensitivity among the 4 colony forming cells tested in vitro at compound concentration of 1.0 uM; type: functional; in short: as §1
RPMI-8226 = assay: Inhibition of cell growth in drug sensitive 8226 myeloma cell line; type: functional, cell-based; conditions: Homo sapiens
[24] = Number of colony forming cells of human lung tumor showing sensitivity among the 2 colony forming cells tested in vitro at compound concentration of 1.0 uM; type: functional; in short: as §1
Breast carcinoma cell [25] = assay: Number of colony forming cells of human breast tumor showing sensitivity among the 4 colony forming cells tested in vitro at compound concentration of 1.0 uM; type: functional; in short: as §1
[26] = Number of colony forming cells of human myeloma tumor showing sensitivity among the 3 colony forming cells tested in vitro at compound concentration of 1.0 uM; type: functional; in short: as §1
[27] = Number of colony forming cells of human stomach tumor showing sensitivity among the 1 colony forming cells tested in vitro at compound concentration of 0.1 uM; type: functional; in short: as §2
[28] = Number of colony forming cells of human myeloma tumor showing sensitivity among the 3 colony forming cells tested in vitro at compound concentration of 0.1 uM; type: functional; in short: as §1
[29] = Number of colony forming cells of human ovary tumor showing sensitivity among the 12 colony forming cells tested in vitro at compound concentration of 10 uM; type: functional, Female gonad; in short: as §1

In the case of N=C1NC(=O)N2CC12 (stereo unspecified) [IMEXON], the Sensitivity [1] is reported as 8, the Sensitivity (Breast carcinoma cell [2]) is reported as 0 and the Sensitivity [3] is reported as 3. The Sensitivity [4] was 3, the IC50 (WiDr [5]) was greater than 72 µM and the Sensitivity [6] was 0. The Sensitivity [7] was 2, the Sensitivity [8] was 4 and the Sensitivity [9] was 0. For the same molecule, the IC50 (MCF7 [10]) was greater than 18 µM, the Sensitivity [11] was 3 and the Sensitivity [12] was 0. It also gave an IC50 (A549) greater than 72 µM, a Sensitivity [13] of 5 and a Sensitivity [14] of 1. For the same molecule, the Sensitivity [15] was 4, the IC50 (MCF7 [16]) was greater than 18 µM and the IC50 (WiDr [17]) was greater than 72 µM. The Sensitivity [18] was 2, the Sensitivity (Breast carcinoma cell [19]) was 3 and the Sensitivity [20] was 1. For the same molecule, the IC50 (MCF7 [21]) was greater than 18 µM, the Sensitivity [22] was 0 and the Sensitivity [23] was 0. It also gave an IC50 (RPMI-8226) of 17 µM, a Sensitivity [24] of 0 and a Sensitivity (Breast carcinoma cell [25]) of 2. For the same molecule, the Sensitivity [26] was 3, the Sensitivity [27] was 0 and the Sensitivity [28] was 3. The Sensitivity [29] was 8.
